pIC50: −log10 of the molar value. Active and inactive are the calls of the source. The calls are words filed in the database; no cut-off is given here.
Key:
[1] = Reduction of EGFR expression in human U251MG cells at 25 uM after 24 hrs by Western blot analysis; format: functional, cell-based; details: U-251
Method in brief: (§1)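 LN18, U87MG, T98G, U251MG and U373MG glioblastoma cells were exposed to morusin for 24 h. Cells were maintained in DMEM, MEM or RPMI with 10% FBS at 37 °C and 5% CO2. Whole-cell lysates were Western blotted for receptor proteins, with β-actin as internal control.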

[2] = test system: U-251; experiment: Induction of DR5 expression in human U251MG cells at 25 uM after 24 hrs by FITC-conjugated flow cytometric analysis; format: functional, cell-based
Method in brief: (§2)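 Cells given 25 μM morusin for 24 h, then stained on ice for 30 min with 0.5 μg/mL FITC-conjugated anti-DR4, anti-DR5 or isotype IgG in FACS buffer. Surface expression read by flow cytometry.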

[3] = Reduction of XIAP expression in human U87MG cells at 25 uM by Western blot analysis; format: functional, cell-based; details: U-87MG ATCC, TDE = time-dependent effect
Method in brief: (§3)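 Time course: U87MG and U373MG cells were exposed to 25 μM morusin for the indicated times. Whole-cell extracts were Western blotted, with β-actin as internal control.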

[4] = Reduction of survivin expression in human U87MG cells after 24 hrs by Western blot analysis; format: functional, cell-based; details: U-87MG ATCC
Method in brief: (§4)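 U87MG (MEM) and U373MG (RPMI) cells were given graded morusin concentrations for 24 h. Whole-cell extracts were immunoblotted for anti-apoptotic proteins, with β-actin as loading control.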

[5] = test system: U-251; experiment: Effect on DcR2 expression in human U251MG cells upto 25 uM after 24 hrs by Western blot analysis; format: functional, cell-based
Method in brief: (§5)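 Cells exposed to a range of morusin concentrations for 24 h. Cell extracts immunoblotted for DR4, DR5, DcR1 and DcR2, with β-actin as internal control and HRP-conjugated secondary antibodies (1:5000).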

[6] = Reduction of survivin mRNA expression in human U87MG cells at 25 uM by RT-qPCR analysis; format: functional, cell-based; details: U-87MG ATCC, TDE = time-dependent effect
Method in brief: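 U87MG cells were exposed to 25 μM morusin over a time course. Total RNA (1 μg) was reverse transcribed, and XIAP and survivin transcripts were measured by RT-qPCR against GAPDH. Results are mean ± SD from at least three independent experiments.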

[7] = Cytotoxicity against human U373MG cells assessed as reduction in cell viability measured up to 20 uM after 24 hrs by MTT assay in presence of TRAIL; format: functional, U-373MG ATCC
Method in brief: (§6)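 MTT viability. 3–5 × 10^3 cells/well, treated the next day with TRAIL 100 ng/mL plus increasing morusin concentrations for 24 h. 1 mg/mL MTT for 2 h at 37 °C, lysis overnight, OD 570 nm. Living-cell fractions were used for combination index analysis. Mean ± SD, at least three independent experiments.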

[8] = test system: U-87 MG; experiment: Induction of apoptosis in human U87MG cells assessed as increase in cleaved caspase 3 levels at 2.5 uM after 24 hrs by Western blot analysis in presence of TRAIL; format: functional, cell-based; details: U-87MG ATCC
Method in brief: (§7)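 U87MG and T98G given TRAIL 25 ng/mL plus morusin 2.5 μM together for 24 h; single-agent arms used TRAIL 50 ng/mL or morusin 5 μM. Lysates immunoblotted for cleaved caspase 3, 8, 9 and cleaved PARP, with β-actin as internal control.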

[9] = Reduction of PDGFR expression in human LN18 cells at 25 uM after 24 hrs by Western blot analysis; format: functional, cell-based; details: LN-18; method in brief: as §1
[10] = test system: U-251; experiment: Effect on DR4 expression in human U251MG cells upto 25 uM after 24 hrs by Western blot analysis; format: functional, cell-based; method in brief: as §5
[11] = Cytotoxicity against human LN18 cells assessed as reduction in cell viability after 24 hrs by MTT assay; format: functional, cell-based; details: LN-18, 24 h
Method in brief: (§8)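 Seeded 3–5 × 10^3 cells/well, treated the next day with a range of morusin (DMSO stock) for 24 h, 37 °C, 5% CO2. Then fresh medium with 1 mg/mL MTT for 2 h at 37 °C, lysis buffer overnight at 37 °C, OD 570 nm. Mean ± SD from at least three independent experiments in triplicate.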

[12] = Cytotoxicity against human U251MG cells assessed as reduction in cell viability measured up to 20 uM after 24 hrs by MTT assay in presence of TRAIL; format: functional, U-251; method in brief: as §6
[13] = Cytotoxicity against human U138MG cells assessed as reduction in cell viability after 24 hrs by MTT assay; format: functional, cell-based; details: U138-MG; method in brief: as §8
[14] = test system: T98G; experiment: Induction of apoptosis in human T98G cells assessed as increase in cleaved caspase 8 levels at 2.5 uM after 24 hrs by Western blot analysis in presence of TRAIL; format: functional, cell-based; method in brief: as §7
[15] = test system: U-251; experiment: Induction of DR4 expression in human U251MG cells at 25 uM after 24 hrs by FITC-conjugated flow cytometric analysis; format: functional, cell-based; method in brief: as §2
[16] = Reduction of XIAP expression in human U373MG cells at 25 uM by Western blot analysis; format: functional, cell-based; details: U-373MG ATCC, TDE = time-dependent effect; method in brief: as §3
[17] = test system: U-87 MG; experiment: Effect on DcR2 expression in human U87MG cells upto 25 uM after 24 hrs by Western blot analysis; format: functional, cell-based; details: U-87MG ATCC; method in brief: as §5
[18] = test system: U373 MG; experiment: Induction of DR5 expression in human U373MG cells at 25 uM after 24 hrs by FITC-conjugated flow cytometric analysis; format: functional, cell-based; details: U-373MG ATCC; method in brief: as §2
[19] = test system: T98G; experiment: Induction of apoptosis in human T98G cells assessed as increase in cleaved caspase 3 levels at 2.5 uM after 24 hrs by Western blot analysis in presence of TRAIL; format: functional, cell-based; method in brief: as §7
[20] = test system: U-87 MG; experiment: Induction of DR5 expression in human U87MG cells at 25 uM after 24 hrs by FITC-conjugated flow cytometric analysis; format: functional, cell-based; details: U-87MG ATCC; method in brief: as §2
[21] = Reduction of XIAP expression in human U87MG cells after 24 hrs by Western blot analysis; format: functional, cell-based; details: U-87MG ATCC; method in brief: as §4
[22] = test system: U-87 MG; experiment: Induction of apoptosis in human U87MG cells assessed as increase in cleaved caspase 9 levels at 2.5 uM after 24 hrs by Western blot analysis in presence of TRAIL; format: functional, cell-based; details: U-87MG ATCC; method in brief: as §7
[23] = test system: U-87 MG; experiment: Induction of apoptosis in human U87MG cells assessed as increase in cleaved PARP levels at 2.5 uM after 24 hrs by Western blot analysis in presence of TRAIL; format: functional, cell-based; details: U-87MG ATCC; method in brief: as §7
[24] = test system: U-87 MG; experiment: Effect on DcR1 expression in human U87MG cells upto 25 uM after 24 hrs by Western blot analysis; format: functional, cell-based; details: U-87MG ATCC; method in brief: as §5
[25] = Cytotoxicity against human U87MG cells assessed as reduction in cell viability after 24 hrs by MTT assay; format: functional, cell-based, U-87MG ATCC; details: U-87 MG; method in brief: as §8
[26] = test system: U373 MG; experiment: Effect on cIAP1 expression in human U373MG cells at 25 uM after 3 to 18 hrs by Western blot analysis; format: functional, cell-based; details: U-373MG ATCC
Method in brief: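 Time course: U87MG and U373MG cells held at 25 μM morusin for the times indicated. Extracts immunoblotted (cIAP1 or DR5), with β-actin as loading control.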

[27] = Reduction of PDGFR expression in human U251MG cells at 25 uM after 24 hrs by Western blot analysis; format: functional, cell-based; details: U-251; method in brief: as §1

Q: With CC(C)=CCc1c(-c2ccc(O)cc2O)oc2c3c(cc(O)c2c1=O)OC(C)(C)C=C3 [MORUSIN] as the molecule, how does the Activity [1] read?
A: Its Activity is “Active”.

Q: What about the Activity [2] of the same molecule?
A: The Activity was “Active”.

Q: And the inhibition [3]?
A: The inhibition was “tde”.

Q: What about the inhibition [4] of the same molecule?
A: The inhibition was “Dose-dependent effect”.

Q: What about the Activity [5] of the same molecule?
A: The Activity was “inactive”.

Q: What about the Activity [6] of the same molecule?
A: The Activity was “tde”.

Q: What about the CI [7] of the same molecule?
A: Its CI is under 0.8.

Q: And the Activity [8]?
A: The Activity was “Active”.

Q: And the Activity [9]?
A: The Activity was “Active”.

Q: And the Activity [10]?
A: The Activity was “inactive”.

Q: What about the pIC50 [11] of the same molecule?
A: The pIC50 was 4.62.

Q: And the CI [12]?
A: The CI was under 0.8.

Q: What about the pIC50 [13] of the same molecule?
A: The pIC50 was 4.62.

Q: And the Activity [14]?
A: The Activity was “Active”.

Q: And the Activity [15]?
A: Its Activity is “inactive”.

Q: What about the inhibition [16] of the same molecule?
A: Its inhibition is “tde”.

Q: And the Activity [17]?
A: Its Activity is “inactive”.

Q: And the Activity [18]?
A: The Activity was “Active”.

Q: And the Activity [19]?
A: Its Activity is “Active”.

Q: And the Activity [20]?
A: The Activity was “Active”.

Q: And the inhibition [21]?
A: The inhibition was “Dose-dependent effect”.

Q: What about the Activity [22] of the same molecule?
A: The Activity was “Active”.

Q: What about the Activity [23] of the same molecule?
A: Its Activity is “Active”.

Q: And the Activity [24]?
A: Its Activity is “inactive”.

Q: What about the pIC50 [25] of the same molecule?
A: Its pIC50 is 4.62.

Q: What about the Activity [26] of the same molecule?
A: The Activity was “inactive”.

Q: What about the Activity [27] of the same molecule?
A: The Activity was “Active”.
